Drawing on ChEMBL document CHEMBL4513216, “Probing the Open Global Health Chemical Diversity Library for Multistage-Active Starting Points for Next-Generation Antimalarials” (ACS Infect Dis, 2020), this text covers cytotoxicity for 96 compounds.

Molecules are shown by their SMILES.

This data set in a line: Toxicity liver stage against HepG2, at 10uM. Format: cell-based. Also noted: test concentration 10 uM, cell line HepG2-A16-CD81EGFP. As to conditions: human, HepG2-A16-CD81EGFP cells; read-out: INHIBITION
In short, it runs like this:
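Uninfected HepG2-A16-CD81EGFP cells, 3 × 10^3 per well, 1536-well, plated on prespotted compound at 10 μM final, parasite-free screening media added to match infected plates; puromycin 10 μM positive, DMSO 0.5% negative; run in parallel with 48 h PbLuc assay at 37 °C, 5% CO2; viability by CellTiter-Glo luminescence, normalized to controls.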
As for `COCCN1C[C@H]2CN(C(=O)NCc3ccccc3)CCN2C1=O`, the cytotoxicity at 10 µM was determined as 2.08%.

On to `COCc1cc(C[C@@H]2CC[C@H](O)[C@@H](CNCC(C)C)O2)no1`, for which the cytotoxicity at 10 µM worked out at 0.847%.

With `CC(C)(C)n1ncc2c1NC(=O)CSC2c1ccsc1` (stereo unspecified), the cytotoxicity at 10 µM is -2.34%. Then `Cc1nn(C)cc1-c1nn2c(C(F)(F)F)nnc2s1`, with 2.48%; and `COCCNC(=O)NCCn1nc(C(F)(F)F)n(C)c1=O`, with -2.06%; and `CC(C)N1CCc2[nH]nc(C(=O)N3CCCC3C)c2C1` (stereo unspecified), with -6.25%. The value for `CNC(=O)[C@@]12CCC3(CCNCC3)[C@@H]1CN(S(C)(=O)=O)C2` was -2.86%; that for `CCc1ccc(NC(=O)N2C[C@H]3CC[C@@]4(N=C(C)N(C)C4=O)[C@H]3C2)cc1` was 11%.

`COCC1CN(C(=O)c2cccn2C)Cc2cnn(C)c21` (stereo unspecified): the cytotoxicity at 10 µM was 7.43%. `COc1cc(C(=O)NCC2CCCO2)nc2c(C)cc(F)cc12` (stereo unspecified): the cytotoxicity at 10 µM is 1.79%. Consider `COC(=O)c1sccc1S(=O)(=O)NCC1(O)CCOc2ccccc21` (stereo unspecified), for which the cytotoxicity at 10 µM is -10.9%. The value for `CC(=O)N1CCn2c(COCc3csc(C)n3)cnc2C1C` (stereo unspecified) was -12.5%.

Regarding `CN(C)[C@@H]1CCN(c2ncccn2)[C@H]1Cc1ccccc1`, the cytotoxicity at 10 µM is -9.29%. Then `Cn1cc(Br)c(C(=O)NCCn2cc(Br)cn2)n1`, with -13.3%. Then `O=C(O)c1cnc(N2CCCC2)nc1COc1ccccc1`, with 0.924%; and `COc1ccc(CNC(=O)c2nn(C)c3c2CS(=O)(=O)CC3)cc1OC`, with 8.09%. The value for `CC(=O)N1CCOC(c2c(C(=O)NCCN(C)C)sc3ccccc23)C1` (stereo unspecified) was -1.19%; that for `CN(CCOc1ccc(F)cc1)S(=O)(=O)N1CCOCC1` was 7.71%; that for `c1cnc(NCCCOC2CCOCC2)nc1` was -2.96%. For the compound `COCC(=O)Nc1nnc2n(Cc3cccc(OC)c3)[nH]c(C)c1-2`, the cytotoxicity at 10 µM is -11.7%.

With `CCC(C)NC(=O)CS(=O)(=O)Cc1ccccc1Cl` (stereo unspecified), the cytotoxicity at 10 µM was 3.79%. Turning to `CN(C)C(=O)CCCn1ccc(NCc2ccc(C#N)cc2)n1`, the cytotoxicity at 10 µM amounted to 1.92%. Then `CCCOc1cc(CNC(=O)Nc2ccc(C)cc2)ccn1`, with 2.99%. The value for `NC(=O)CN1CCc2c(Br)ccc(F)c2C1` was 0.892%; that for `CC(C)Oc1cccc(CN(C)C(=O)Nc2cccn(C)c2=O)c1` was -6.13%; that for `CN(C(=O)c1ccc(NC(=O)c2cc[nH]n2)cc1)C1CCCCC1` was -2.98%. The value for `CN(C)c1ccc(C(=O)Nc2ccn(CC(N)=O)n2)cn1` was -5.75%. On to `O=C(CNC(=O)c1ccccc1I)NCc1ccccc1F`, for which the cytotoxicity at 10 µM was determined as 1.16%. Then `O=c1[nH]nc(SCC2CCCO2)n1C1CC1` (stereo unspecified), with 0.0288%; and `Cc1cc(N2CCc3c(ncn3C)C2)nc(N)n1`, with -7.93%; and `Cc1cnc(CN2CCN(C(C)c3nc(C)no3)CC2)cn1` (stereo unspecified), with 1.81%. Then `O=C(NCC(c1cccs1)N1CCOCC1)c1ccc(F)cc1Cl` (stereo unspecified), with -2.27%; and `CCOc1ccc(CC(=O)Nc2cnccc2SCCCO)cc1`, with 7.94%. For the compound `Cc1cccc(-c2noc(CN3CCn4c(nnc4C4CC4)C3)n2)c1`, the cytotoxicity at 10 µM is -9.03%. Then `COc1ccc2c(c1)C(=O)N(C)C1(CCN(CC=C(C)C)CC1)N2`, with 3.31%. Turning to `Cc1n[nH]c(C)c1NC(=O)c1cccc(OCC(F)(F)F)n1`, the cytotoxicity at 10 µM was -6.83%. The value for `O=C(CNc1cc(F)ccc1OC(F)F)NCC(F)(F)F` was -2.79%; that for `CC(CNC(=O)c1c[nH]nn1)Oc1cccc(Br)c1` (stereo unspecified) was -10.3%. Then `COc1ccc(S(=O)(=O)C(C)C(=O)NCCOc2cccc(C)c2)cc1` (stereo unspecified), with -2.24%; and `Cc1c(NC(=O)NC2CCCC2)cccc1C(=O)N1CCSCC1`, with 11.8%; and `CCc1nnsc1C(=O)N1CCN(CC(O)C(C)(C)C)CC1` (stereo unspecified), with 0.542%. Then `O=C(O)c1csc(S(=O)(=O)N2CCCc3cc(OC(F)F)ccc32)c1`, with -9.69%; and `CCOc1ccc(C(F)(F)F)cc1NC(=O)NCc1noc(C)n1`, with -5.1%; and `O=C(c1ccccc1O)N1CCN(C(=O)C2CCC2)CC1`, with 2.42%.

For `c1ccc(CN2CCCC2)c(CNc2cncc3nnnn23)c1`, the cytotoxicity at 10 µM was 0.351%.

With `CC(=O)Nc1ccc(C(=O)N2CCSCC2c2ccc(C)o2)cc1` (stereo unspecified), the cytotoxicity at 10 µM worked out at 11.4%. As for `CCCNC(=O)C1CCCN(Cc2ccc(-n3cncn3)c(C)c2)C1` (stereo unspecified), the cytotoxicity at 10 µM amounted to 8.28%. Then `OC(CN1CCOCC1)c1cc(Cl)ccc1Cl` (stereo unspecified), with -1.57%. With `COC(C)(C)CC(C)NC(=O)Nc1ccccn1` (stereo unspecified), the cytotoxicity at 10 µM is 8.19%. The value for `CC1CCCN1C1CCN(C(=O)c2cccc(-c3ccoc3)c2)CC1` (stereo unspecified) was -9.63%; that for `CC(=O)N(C)c1nc(CN2CCOC(Cn3cccn3)C2)cs1` (stereo unspecified) was -12.8%. Then `CCc1nc2n(n1)CC(NCc1nc(C)ccc1O)CC2` (stereo unspecified), with -9.96%.

On to `CS(=O)(=O)Cc1cccc(C(=O)NCC2Cc3ccccc3O2)c1` (stereo unspecified), for which the cytotoxicity at 10 µM was -16.5%. The value for `COc1ccc2cc(CN(C)CCN3CCCCC3=O)c(=O)[nH]c2c1` was 0.363%; that for `CCC(C)NC(=O)c1coc(COc2cccc(F)c2)n1` (stereo unspecified) was -146%. The value for `NS(=O)(=O)c1ccc(F)c(C(=O)NCCSc2ccccn2)c1` was -9.11%; that for `COCc1noc(Cn2ccc3ccccc3c2=O)n1` was 0.761%. The value for `Cc1ccc(Oc2ncccc2CNC2CCOCC2)cn1` was -3.73%. Consider `COc1cccc(CN2C[C@H]3CC[C@H]2C3)c1OCCN1CCOCC1`, for which the cytotoxicity at 10 µM is 0.101%. The value for `CC(=O)Nc1ccsc1C(=O)Nc1cnc2n1CCCC2` was -4.58%. The value for `CCN1CCN(C[C@@H]2CN(c3ncccc3C(F)(F)F)C[C@@H]2CO)CC1` was -4.47%; that for `Cc1ccc2nc(C(=O)N3CCNC(=O)C3c3cccc(F)c3)cn2c1` (stereo unspecified) was -5.66%. The value for `Cc1cc(C)c2c(N3CCN(C(=O)N4CCOCC4)CC3)ncnc2n1` was -8.29%; that for `O=C(NCc1ccc(F)cc1F)C(c1cccnc1)N1CCOCC1` (stereo unspecified) was -4.89%.

As to `CC(C)c1cc(-c2cnn(C)c2C2CC2)c(C#N)c(N)n1`, the cytotoxicity at 10 µM was determined as 28.5%. The value for `Cc1cccc(CN2CCCC(O)(CNCc3cccc(F)c3)C2=O)c1` (stereo unspecified) was -12.1%; that for `COCC1CCCCN1C(=O)c1cc(Cn2ccc3ccccc32)[nH]n1` (stereo unspecified) was -3.54%. The value for `CCc1ncc(C(=O)N2CCN(C(=O)COc3ccccc3)CC2)cn1` was -12.8%; that for `Cc1cccc2[nH]c(C3CCN(C(=O)c4c[nH]c(=O)[nH]c4=O)CC3)nc12` was 8.59%. The value for `CS(=O)(=O)N1CCC(Oc2ccc(C(=O)NC3CCCC3)cc2Cl)CC1` was -1.02%; that for `CC(=O)N1C[C@H](NS(=O)(=O)c2cccc(Cl)c2)[C@@H](C(C)C)C1` was 7.82%; that for `CCN1CCN(C(=O)c2cccc(CN3CCOCC3)c2)CC1` was 7.12%.

As to `Cn1ccnc1C(=O)N1CCCC1c1ccc(C(=O)N2CCOCC2)s1` (stereo unspecified), the cytotoxicity at 10 µM is -155%. Then `N#Cc1c(C2CC2)cc(-c2ccc(O)cc2)nc1N`, with -4.72%. The value for `CCc1nc(C)c([C@H]2CN(C)C[C@@H]2C(=O)Nc2ccc(OC)cc2)[nH]1` was -6.66%. Then `CCc1nc(C2CCCN2CC(=O)Nc2cc(C)no2)no1` (stereo unspecified), with -1.68%; and `CCN1N=C(C(=O)N2CCCC(c3nc(C)c(C)s3)C2)CCC1=O` (stereo unspecified), with 1.84%; and `Cn1ccnc1COc1ccc(CN2CCC(C(N)=O)CC2)cc1`, with -4.47%.

Regarding `Cc1nc(C)n(CC2CN(c3ncccc3C#N)CCO2)n1` (stereo unspecified), the cytotoxicity at 10 µM is -10.1%. The value for `CC(=O)NCCNC(=O)c1sc(-c2ccc(Cl)cc2)nc1C` was -7.6%. The value for `Cc1ccc(N2CCCN(C(=O)CCC3CCCO3)CC2)nn1` (stereo unspecified) was -16.3%. Then `Cc1nc(C)n(CC2CCCN(Cc3cccnc3)C2)n1` (stereo unspecified), with -18.7%. Regarding `c1cc(-c2noc(CN3CCn4c(nnc4C4CC4)C3)n2)cs1`, the cytotoxicity at 10 µM was -7.07%. As for `COc1ccc(NC(=O)NCc2ccnc(N(C)C)c2)cn1`, the cytotoxicity at 10 µM is -8.6%. The value for `Cc1cccc(CNC(=O)N(CCCO)C2CCc3ccccc32)n1` (stereo unspecified) was -10.5%. Then `CCOCC(O)CN1CCN(C(=O)C2CCC2)CC1` (stereo unspecified), with -11.8%.

With `O=C(Cc1c[nH]c2ccccc12)N1CCC(Nc2ccccc2)CC1`, the cytotoxicity at 10 µM was -12.9%. Then `CCc1nc(CN2CCOC(Cn3nc(C)nc3C)C2)no1` (stereo unspecified), with -5.38%; and `O=C(Nc1cnccn1)[C@H]1COC[C@H]2CN(C3CCCC3)C[C@H]21`, with -20.4%; and `Cc1csc(CCNCc2cnc3c(c2)c(C)nn3C)n1`, with 5.76%.

`CC(C)N(C)Cc1cn2c(n1)CN(Cc1ccsc1)CC2`: the cytotoxicity at 10 µM was -16.1%. Then `CN(C)C(=O)NCc1cc2n(n1)CCCN(CC1[C@H]3CNC[C@@H]13)C2` (stereo partly specified), with -5.77%; and `COC(=O)N1C[C@@H]2CC[C@H]1CN(Cc1cscn1)C2`, with -9.25%.

As to `COc1ccc(OC)c(C2c3c(n[nH]c3C)N=C3COC(=O)C32)c1` (stereo unspecified), the cytotoxicity at 10 µM is -11.3%. The value for `C=c1occc1=C1NN=C2SC(C#N)C(N)=NN21` (stereo unspecified) was 0.331%; that for `Cc1oc(C(C)C)cc1C(=O)N1C[C@@H]2CC[C@H]1CN(C(=O)N(C)C)C2` was -119%.
